An excerpt weighted towards active compounds, which were near 1.9% of everything screened.
CCR6 antag – CCR6 receptor antagonists, primary screen, cell-based, CHO-K1, luminescence, beta-arrestin, uHTS; inhibition, % at 20 µM; CHO-K1 CCR6 PathHunter beta-arrestin, CCL20-stimulated; hit rate 0.49% among 340,000; AID 493098, 2011;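 active = compounds whose inhibition of the agonist-driven luminescence signal at 20 µM reaches about 50%, limit read from the data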;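 note: cells stimulated with CCL20 at 14 nM final; plate controls were DMSO with CCL20 for no effect and DMSO without agonist for full effect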
APJ antag – antagonists of human apelin receptor APJ, primary screen, CHO-K1 cells, beta-arrestin complementation, luminescence; hit rate 0.32% among 330,000; inhibition, % at 20 µM; P35414;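 active = inhibition above about 40% at 20 µM, limit read from the data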;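 note: cells challenged with 10 nM apelin-13 agonist together with compound; plate controls were apelin-13 plus DMSO wells for no effect and DMSO wells lacking apelin-13 for full effect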
APJ ag – agonists of human apelin receptor APJ, primary screen, CHO-K1 cells, PathHunter beta-arrestin, luminescence; P35414; 0% DMSO wells, 100% apelin; activation, % at 20 µM; hit rate 0.11% among 330,000; AID 2520, 2010;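 active = activation more than six SD over the plate average, tested at 20 µM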;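 note: 0% = DMSO alone and 100% = apelin-13 at 10 nM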
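Test system: CHO-K1 APJ beta-arrestin complementation cell line | Compound: Single test compound dose, 20 µM final, 1% DMSO | Incubation: Compound 90 min 25 °C, reagent 1 h | Measured by: beta-gal luminescence | Read-out basis: APJ–arrestin association signal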
H9c2 TAG inh – inhibitors of triacylglycerol accumulation, primary screen, cell-based, uHTS, fluorescence, H9c2; H9c2 cells, Nile Red lipid (TAG) fluorescence; cells loaded with 200 µM oleic acid; inhibition, % at 12.5 µM; hit rate 0.66% among 230,000;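 active = pattern-corrected inhibition of lipid staining of at least 50% with the nuclear-stain viability signal not falling by more than 50%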;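 note: 0% = DMSO wells and 100% = triacsin C control wells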
EBI2 antag – EBI2 receptor antagonists, beta-arrestin recruitment, primary screen, cell-based, luminescence, 7a,25-OHC stimulation, uHTS | G-protein coupled receptor 183 (Homo sapiens), P32249 | 7a,25-OHC stimulated | inhibition, % at 5 µM | hit rate 0.81% among 360,000 | AID 651636, 2012; in the data active = inhibition above about 38%;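 note: enzyme fragment complementation signal reports receptor beta-arrestin coupling in cells; 0% = agonist plus DMSO wells and 100% = wells without agonist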
Target sequence (P32249 whole entry, looked up, the tested form may be a part): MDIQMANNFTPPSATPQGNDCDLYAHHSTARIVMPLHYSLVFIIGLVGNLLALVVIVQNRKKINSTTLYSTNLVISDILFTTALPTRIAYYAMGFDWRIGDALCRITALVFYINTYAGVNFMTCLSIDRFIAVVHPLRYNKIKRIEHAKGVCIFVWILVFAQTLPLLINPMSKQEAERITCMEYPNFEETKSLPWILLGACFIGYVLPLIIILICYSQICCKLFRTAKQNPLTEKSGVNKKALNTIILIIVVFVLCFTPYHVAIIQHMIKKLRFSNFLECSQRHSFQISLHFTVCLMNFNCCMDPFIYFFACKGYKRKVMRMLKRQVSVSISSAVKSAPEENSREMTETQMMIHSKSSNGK
CXCR6 inh – CXCR6 receptor inhibitors, primary screen, cell-based, beta-arrestin, luminescence, CHO-K1 PathHunter, 1536-well. C-X-C chemokine receptor type 6 (Homo sapiens), O00574. inhibition, % at 20 µM. hit rate 0.36% among 360,000; in the data active = inhibition above about 34%, passing the limit was not always enough;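 note: antagonist mode with CXCL16 agonist at 10 nM final; 0% = 10 nM CXCL16 with DMSO and 100% = unstimulated wells without agonist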
Target sequence (O00574 whole entry, looked up): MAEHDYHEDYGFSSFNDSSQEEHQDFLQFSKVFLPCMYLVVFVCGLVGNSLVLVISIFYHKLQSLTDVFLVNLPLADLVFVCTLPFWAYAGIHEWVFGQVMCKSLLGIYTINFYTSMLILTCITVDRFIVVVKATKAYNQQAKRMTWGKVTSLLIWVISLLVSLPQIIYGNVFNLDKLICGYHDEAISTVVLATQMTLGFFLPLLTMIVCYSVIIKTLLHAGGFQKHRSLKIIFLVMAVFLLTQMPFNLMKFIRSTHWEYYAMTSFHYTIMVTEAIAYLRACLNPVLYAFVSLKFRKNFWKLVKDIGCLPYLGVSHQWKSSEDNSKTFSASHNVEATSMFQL
EBI2 antag conf – EBI2 antagonist hit retest, beta-arrestin, confirmation, cell-based, single concentration, luminescence, 7a,25-OHC stimulation | shares compounds with EBI2 antag | hit rate 29% among 2,400 | 7a,25-OHC antagonism | inhibition, % at 5 µM;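 active = inhibition of at least 50%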
EBI2 agonist – EBI2 agonist activity of antagonist hits, confirmation, counter-screen for EBI2 antagonist project, cell-based, single concentration, agonist mode, luminescence; shares compounds with EBI2 antag; EBI2-expressing cells, 60 min; 0% vehicle, 100% 7α,25-dihydroxycholesterol control; activation, % at 5 µM; 2,400 tested, under 10 active; AID 652000, 2013;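 active = activation of at least 50%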
bGal cs – E. coli beta-galactosidase enzyme inhibition, confirmation, counter-screen for EBI2 antagonist project, biochemical, luminescence, single concentration. shares compounds with EBI2 antag. purified beta-galactosidase, luminescent Galacton Star, 15 min. inhibition, % at 5 µM. hit rate 1% among 2,400;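 active = replicate-average signal at least 3 plate SD below neutral wells, shown as high inhibition, flagging enzyme-inhibiting false positives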;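 note: 0% = DMSO wells with enzyme and 100% = wells lacking enzyme; higher means stronger loss of beta-gal luminescence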
Active calls of the source: *; . = no result shown.

SMILES | CCR6 antag | APJ antag | APJ ag | H9c2 TAG inh | EBI2 antag | CXCR6 inh | EBI2 antag conf | EBI2 agonist | bGal cs
COc1ccc(OCC(=O)N2CCN(S(=O)(=O)c3ccc4c(c3)OCCO4)CC2)cc1 | . | . | . | 14 | 82* | -5 | 55* | 0 | -13
CC(=O)N1CCC2(CC1)CC(=O)c1cc(OCC(=O)N3CCCC3)ccc1O2 | 6 | 14 | 0 | 24 | 3 | 6 | . | . | .
Cn1nc(Oc2ncc(C(F)(F)F)cc2Cl)cc1C(F)(F)F | 1 | -5 | 1 | -1 | 66* | 4 | 8 | -2 | -13
O=C(/C=C/c1ccc(F)cc1)N1CCCN(C(=O)/C=C/c2ccc(F)cc2)CC1 | 11 | -19 | -2 | . | 85* | 2 | 73* | -2 | -19
CCOC(=O)c1c(NC(=O)C2=C(C)NC(=S)NC2c2ccc(F)cc2)sc(C)c1C (centres undefined) | 11 | 17 | -2 | . | 82* | -2 | 53* | 1 | -3
O=c1[nH][nH]c2c1[C@H](c1ccccc1)O[C@H](C1CCCCC1)C2 | . | . | . | . | 10 | 4 | . | . | .
Cc1ccc(-c2cc(-c3ccccc3)c(C#N)c(Br)n2)cc1 | 4 | 10 | -2 | . | 11 | -9 | . | . | .
CCC(C)NC(=O)c1c(N)n(/N=C/c2ccccn2)c2nc3ccccc3nc12 (centres undefined) | -17 | -13 | -1 | . | 27 | -8 | . | . | .
COc1ccc(CCC(=O)N2CCN(c3ccccc3)CC2)cc1OC | -1 | -5 | 1 | . | 7 | 4 | . | . | .
CSc1ccc(/C=C/C(=O)N2CCCN(C)CC2)cc1 | -6 | -2 | -5 | -5 | 87* | -6 | 57* | -1 | -14
c1ccc(CNc2nc(NCC3CC3)nc3cc(-c4ccccc4)sc23)cc1 | . | . | . | 21 | 63* | 6 | 48 | -1 | -8
Clc1ccc(-c2nnc(CSc3nnc(-c4cccs4)n3Cc3ccccc3)o2)cc1 | 8 | 16 | 1 | . | 88* | 5 | 60* | 1 | 4
COc1cccc(-c2cc(NC=O)c3ncc(-c4ccc(OC)c(OC)c4)n3c2)c1 | . | . | . | -1 | -1 | -1 | . | . | .
CC1=CC(=O)C2(C)C(C)=C(C)C12C (centres undefined) | . | . | . | 7 | 3 | -1 | . | . | .
Cc1cc(C)n2c(Nc3ccc4c(c3)OCCO4)c(CC(C)C)nc2n1 | . | . | . | . | -19 | -7 | . | . | .
CC(=O)c1ccc(NC(=O)c2ccccc2-c2ccccc2C(=O)O)cc1 | -8 | 3 | -3 | -1 | 0 | -3 | . | . | .
COc1ccc(/C=N/NC(=O)c2cnccn2)c(OC)c1OC | -4 | -24 | 2 | 9 | -16 | -10 | . | . | .
Nc1nc(Cl)cc(N2CCC(c3cc(-c4ccc(Cl)cc4Cl)n[nH]3)CC2)n1 | -8 | 3 | 4 | . | 45* | -7 | 14 | -1 | -15
CN1CCN(C(=O)c2cc3cc(Cl)ccc3[nH]2)CC1 | 9 | -12 | -2 | . | 56* | 2 | 32 | 1 | 3
Cc1cccc(N2CCN(C(=O)c3cccc(S(=O)(=O)N4CCOCC4)c3)CC2)c1C | 5 | 13 | -4 | -7 | -1 | -4 | . | . | .
CC1(c2ccccc2)CC(C)(C)N2C(=O)Cc3cccc1c32 (centres undefined) | 7 | 6 | -1 | -6 | 16 | 10 | . | . | .
COc1cc(C(=O)N2CCN(C(=O)COc3ccc4ccccc4c3)CC2)cc(OC)c1OC | 3 | 25 | -3 | . | 71* | -7 | 50* | 0 | 6
COc1ccc(OCC(=O)N2CCN(C(=O)c3cccc(F)c3)CC2)cc1 | 9 | -20 | -6 | 8 | 81* | -6 | 61* | -1 | 5
COCC1CCCN(C(=O)c2ccc3nc(Cc4cccc(Cl)c4)oc3c2)C1 (centres undefined) | 9 | 6 | -6 | -1 | 12 | 11 | . | . | .
COCCOC(=O)c1c(NC(=O)CNC2CCCc3ccccc32)sc(C(N)=O)c1C (centres undefined) | 10 | -25 | -1 | 7 | 82* | 5 | 42 | -2 | -6
SMILES | CCR6 antag | APJ antag | APJ ag | H9c2 TAG inh | EBI2 antag | CXCR6 inh | EBI2 antag conf | EBI2 agonist | bGal cs
CCOC(=O)N1CCN(C(=O)/C=C/c2ccc([N+](=O)[O-])cc2)CC1 | -6 | 17 | 1 | . | 80* | -6 | 58* | 0 | 7
O=C(/C=C/c1ccc(Cl)c(Cl)c1)N1CCOCC1 | 2 | 22 | 4 | . | 57* | -2 | 55* | -1 | -20
CCCCN1CC(=O)N2[C@H]3c4ccccc4OC[C@@H]3[C@H](c3ccccc3)[C@]2(C)C1=O | 9 | 7 | -3 | 3 | 7 | 0 | . | . | .
O=S(=O)(NCc1ccccc1)NCc1ccc(Cl)cc1Cl | 6 | 4 | -4 | . | 4 | 0 | . | . | .
COc1ccc(-c2nc(N)nc(C)c2-c2ccc(Cl)cc2)c(O)c1 | 2 | 17 | -1 | . | 80* | 1 | 62* | 1 | 2
C#Cc1cccc(NC(=O)c2ccc3c(c2)C(=O)N(Cc2cccnc2)C3=O)c1 | -12 | -14 | 10 | 24 | 45* | -15 | 20 | 1 | 9
Cc1ccc(CN2CC(C(=O)Nc3cc(C)ccn3)CC2=O)cc1 (centres undefined) | -3 | 21 | -1 | 15 | 15 | 10 | . | . | .
Cc1ccc(C(=O)COC(=O)CN2C(=O)C3C4CCC(C4)C3C2=O)cc1C (centres undefined) | -5 | 8 | -7 | 15 | 4 | 0 | . | . | .
COc1cccc(CN2CCN(C(=O)c3ccc(-c4ccccc4)cc3)CC2)c1OC | 8 | 0 | -4 | 5 | 65* | -2 | 44 | 0 | 10
COc1ccc(OCc2nnc(SCC(=O)N3C(C)CCCC3C)o2)cc1 (centres undefined) | 21 | 3 | -4 | . | 46* | -5 | 24 | 1 | 7
COc1ccccc1/C=C/C(=O)N1CCN(S(=O)(=O)c2cccs2)CC1 | 2 | -2 | -1 | -11 | 33 | 3 | . | . | .
